Experiments:
Format in all cases: functional, cell-based
CCRF-CEM [1] = assay: The compound was tested for cytostatic activity against CEM cells; conditions: Homo sapiens
Outline: (§1)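 Human T4-lymphocyte CEM or Molt cells were seeded at 5–7.5 × 10⁴ cells per well with test compound. They grew for 72 h at 37 °C in humidified, CO₂-controlled air and were then counted with a Coulter counter. IC50 is the compound concentration that cut viable cell number by 50%.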

L1210 = assay: The compound was tested for cytostatic activity against murine leukemia L1210 cells; conditions: Mus musculus
Outline: (§2)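 Murine L1210 leukemia or FM3A mammary carcinoma cells went in at 5–7.5 × 10⁴ per well alongside test compound. Proliferation ran 48 h at 37 °C in a humidified CO₂-controlled atmosphere, followed by Coulter counter cell counts. IC50 is the concentration reducing viable cells by 50%.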

FM3A [2] = assay: The compound was tested for cytostatic activity against mammary FM3A cells; conditions: Mus musculus; outline: as §2
MOLT-4 = assay: The compound was tested for cytostatic activity against human T4-lymphocyte molt(molt 4/C8); outline: as §1
CCRF-CEM [3] = assay: The compound was tested for cytostatic activity against human CEM cells; outline: as §1
FM3A [4] = assay: The compound was tested for cytostatic activity against murine mammary FM3A cells; conditions: Mus musculus; outline: as §2

Row | IC50 (CCRF-CEM [1]) [µM] | IC50 (L1210) [µM] | IC50 (FM3A [2]) [µM] | IC50 (MOLT-4) [µM] | IC50 (CCRF-CEM [3]) [µM] | IC50 (FM3A [4]) [µM] | Structure (SMILES)
1 | > 200 | > 200 | > 200 | > 200 | – | – | C=CCO[C@H]1[C@H](O)[C@@H](COP(=O)(NC(C)C(=O)OCC)Oc2ccccc2)O[C@H]1n1ccc(N)nc1=O (stereo not given in full)
2 | 61 | 38 | 325 | > 500 | – | – | C=CCO[C@H]1[C@H](O)[C@@H](CO)O[C@H]1n1ccc(N)nc1=O
3 | > 200 | > 200 | > 200 | > 200 | – | – | C=CCO[C@H]1[C@H](O)[C@@H](COP(=O)(NC(C)C(=O)OCC)Oc2ccccc2)O[C@H]1n1ccc(=O)[nH]c1=O (stereo not given in full)
4 | 79 | 181 | 316 | 285 | – | – | C=CCO[C@H]1[C@H](O)[C@@H](CO)O[C@H]1n1cnc2c(N)ncnc21
5 | – | > 500 | – | > 500 | > 500 | > 500 | C=CCO[C@H]1[C@H](O)[C@@H](CO)O[C@H]1n1ccc(=O)[nH]c1=O
